In ChEMBL document CHEMBL3351935, “The synthesis, antimalarial activity and CoMFA analysis of novel aminoalkylated quercetin analogs” (Bioorg Med Chem Lett, 2015) one finds IC50, solubility and inhibition data, which are given here for 26 compounds.

Data set [1] deals with Plasmodium falciparum. Briefly: Antimalarial activity against chloroquine-resistant/mefloquine-sensitive Plasmodium falciparum W2 by malaria SYBR green 1-based fluorescence (MSF) assay. The format is functional, organism-based.
Data set [2] has as its system Plasmodium falciparum. Briefly: Antimalarial activity against chloroquine-sensitive/mefloquine-resistant Plasmodium falciparum D6 by malaria SYBR green 1-based fluorescence (MSF) assay. The format is functional, organism-based.
Data set [3] concerns Plasmodium falciparum. Briefly: Antimalarial activity against chloroquine /mefloquine/pyrimethamine-resistant Plasmodium falciparum C235 by malaria SYBR green 1-based fluorescence (MSF) assay. The format is functional, organism-based.
The nature of data set [4]: Aqueous solubility of the compound at 1 mM by UV spectroscopic assay. The data set is classed as physicochemical. The following applies: buffer. The procedure, abridged: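 Modified UV-spectroscopic method on the free base. A 1 mM DMSO stock was diluted to 4, 8, 12, 16 and 20 μM (2% DMSO in water) to build calibration curves. Each compound was suspended in medium to saturation, centrifuged at 8000 rpm for 10 min and filtered. Absorbance was read at 280 nm, 25 °C, and concentration was taken from the calibration best-fit line.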

Data set [5] has as its system Plasmodium falciparum. Briefly: Antigametocytocidal activity against Plasmodium falciparum NF54-pfs16-[…] early (1 to 3) gametocyte assessed as viability after 72 hrs by MitoTracker Red CM-H2XRos/micro-plate confocal imaging system. The data set is classed as functional, organism-based. The following applies: NF54, 72 h.
For data set [6], the system named is Plasmodium falciparum. Briefly: Antigametocytocidal activity against Plasmodium falciparum NF54-pfs16-[…] late (4 to 6) gametocyte assessed as viability at 40 uM after 72 hrs by MitoTracker Red CM-H2XRos/micro-plate confocal imaging system. The conditions noted are these: NF54, 72 h. The format is functional.
Data set [7] deals with Intercellular adhesion molecule 1 (Homo sapiens) (UniProt P05362). Briefly: Inhibition of human type O erythrocyte ICAM1-mediated Plasmodium falciparum infection with at 50 uM.
The subject of data set [8] is Plasmodium falciparum. Briefly: Antigametocytocidal activity against Plasmodium falciparum NF54-pfs16-[…] late (4 to 6) gametocyte assessed as viability at 120 uM after 72 hrs by MitoTracker Red CM-H2XRos/micro-plate confocal imaging system. The data set is classed as functional. The following applies: NF54, 72 h.
The test system of data set [9] is Plasmodium falciparum. Briefly: Antigametocytocidal activity against Plasmodium falciparum NF54-pfs16-[…] late (4 to 6) gametocyte assessed as viability after 72 hrs by MitoTracker Red CM-H2XRos/micro-plate confocal imaging system. The data set is classed as functional, organism-based. The conditions noted are these: NF54, 72 h.

≈ marks a conversion by molar mass, not a printed value.

Chain of Intercellular adhesion molecule 1 (Homo sapiens) (P05362 whole entry): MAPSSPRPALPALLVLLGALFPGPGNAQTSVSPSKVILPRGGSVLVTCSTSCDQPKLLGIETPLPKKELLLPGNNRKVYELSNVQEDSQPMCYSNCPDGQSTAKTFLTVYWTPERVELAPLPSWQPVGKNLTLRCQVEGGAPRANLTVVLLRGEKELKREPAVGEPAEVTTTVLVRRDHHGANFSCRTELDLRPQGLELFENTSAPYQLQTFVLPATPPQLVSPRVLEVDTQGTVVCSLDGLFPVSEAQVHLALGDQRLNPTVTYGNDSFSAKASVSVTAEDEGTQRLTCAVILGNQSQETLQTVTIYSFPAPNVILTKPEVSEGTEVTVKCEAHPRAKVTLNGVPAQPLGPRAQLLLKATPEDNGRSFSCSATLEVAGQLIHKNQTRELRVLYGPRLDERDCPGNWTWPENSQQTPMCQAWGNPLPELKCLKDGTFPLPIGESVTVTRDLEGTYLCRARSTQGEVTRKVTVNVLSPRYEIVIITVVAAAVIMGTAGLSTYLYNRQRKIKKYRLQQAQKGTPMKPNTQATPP

With `C[C@@H]1CC[C@H]2[C@@H](C)C(=O)O[C@@H]3O[C@@]4(C)CC[C@@H]1[C@]32OO4` [ARTEMISININ], the IC50 in the data set with Plasmodium falciparum [1] is 7 nM; in the data set on Plasmodium falciparum [2] it was 9 nM; in the data set on Plasmodium falciparum [3], 13 nM.

As for `Oc1cc(O)c2c(c1)O[C@H](c1ccc(O)c(O)c1)[C@@H](O)C2` [CIANIDANOL], the IC50 in the data set on Plasmodium falciparum [1] amounted to 6000 nM; in the data set with Plasmodium falciparum [2] it was 6700 nM; in the data set with Plasmodium falciparum [3], 5900 nM.

`O=c1c(O)c(-c2ccc(O)c(O)c2)oc2c(CNCCc3ccccc3F)c(O)cc(O)c12` displayed a solubility at 1000 µM in [4] of 95 µM (≈ 43.1 µg/mL). In addition, the results for the IC50 with Plasmodium falciparum [1], in the data set with Plasmodium falciparum [2] and in the data set with Plasmodium falciparum [3] were 240 nM, 110 nM and 180 nM, respectively.

For `O=c1c(O)c(-c2ccc(O)c(O)c2)oc2c(CNCc3cccc(F)c3)c(O)cc(O)c12`, the solubility at 1000 µM in data set [4] turned out to be 123 µM (≈ 54 µg/mL). Moreover, the IC50 was determined as 690 nM in the data set on Plasmodium falciparum [1], 510 nM with Plasmodium falciparum [2] and 620 nM in the data set with Plasmodium falciparum [3].

For `O=c1c(O)c(-c2ccc(O)c(O)c2)oc2c(CNCC3CCCO3)c(O)cc(O)c12` (stereo unspecified), the solubility at 1000 µM in data set [4] was found to be 39 µM (≈ 16.2 µg/mL). Also, the IC50 with Plasmodium falciparum [1], in the data set on Plasmodium falciparum [2] and in the data set with Plasmodium falciparum [3] was greater than 2210 nM each time.

`O=c1c(O)c(-c2ccc(O)c(O)c2)oc2c(CNCCc3c(Cl)cccc3Cl)c(O)cc(O)c12` came in with a solubility at 1000 µM in data set [4] of 199 µM (≈ 100 µg/mL). The concentration for half-maximal inhibition (IC50) is 230 nM in the data set with Plasmodium falciparum [1], 160 nM in the data set with Plasmodium falciparum [2] and 150 nM with Plasmodium falciparum [3].

In [4], `O=c1c(O)c(-c2ccc(O)c(O)c2)oc2c(CNCc3ccccc3)c(O)cc(O)c12` came in with a solubility at 1000 µM of 49 µM (≈ 20.6 µg/mL). Further, the IC50 with Plasmodium falciparum [1], in the data set on Plasmodium falciparum [2] and in the data set on Plasmodium falciparum [3] was greater than 2180 nM throughout.

For `O=c1c(O)c(-c2ccc(O)c(O)c2)oc2c(CN3CCCCC3)c(O)c(CN3CCCCC3)c(O)c12`, the concentration in solution in data set [4] (solubility at 1000 µM) came to 247 µM (≈ 123 µg/mL). For the same compound, the results for the concentration for half-maximal inhibition (IC50) with Plasmodium falciparum [1], in the data set on Plasmodium falciparum [2] and in the data set on Plasmodium falciparum [3] were 1200 nM, 1700 nM and 3100 nM, respectively.

For the compound `O=c1c(O)c(-c2ccc(O)c(O)c2)oc2c(CNCCc3cccc(F)c3)c(O)cc(O)c12`, the concentration in solution in data set [4] (solubility at 1000 µM) was 275 µM (≈ 125 µg/mL). In addition, the IC50 was 130 nM in the data set on Plasmodium falciparum [1], 69 nM with Plasmodium falciparum [2] and 88 nM in the data set on Plasmodium falciparum [3].

`O=c1c(O)c(-c2ccc(O)c(O)c2)oc2c(CNCCc3ccc(Cl)cc3Cl)c(O)cc(O)c12` showed a solubility at 1000 µM in data set [4] of 168 µM (≈ 84.7 µg/mL). Further, the IC50 in the data set on Plasmodium falciparum [1] is 71 nM; with Plasmodium falciparum [2], 65 nM; in the data set with Plasmodium falciparum [3] it was 79 nM; in the data set on Plasmodium falciparum [5], 9670 nM. Further, the inhibition at 40 µM in the data set on Plasmodium falciparum [6] was determined as 100%.

Consider `O=C(O[C@@H]1Cc2c(O)cc(O)cc2O[C@@H]1c1cc(O)c(O)c(O)c1)c1cc(O)c(O)c(O)c1` [EPIGALOCATECHIN GALLATE], for which the IC50 in the data set with Plasmodium falciparum [1] was 1400 nM; in the data set with Plasmodium falciparum [2], 73 nM; in the data set with Plasmodium falciparum [3], 610 nM. The same compound had an inhibition in data set [7] of 85%.

Take `O=c1c(O)c(-c2ccc(O)c(O)c2)oc2c(CNCc3ccc(F)cc3)c(O)cc(O)c12`: in data set [4], the solubility at 1000 µM worked out at 212 µM (≈ 93.2 µg/mL). Besides, the IC50 in the data set with Plasmodium falciparum [1] was 720 nM; in the data set with Plasmodium falciparum [2] it was 410 nM; in the data set with Plasmodium falciparum [3], 700 nM.

As for `O=c1c(O)c(-c2ccc(O)c(O)c2)oc2c(CNCCc3ccc(Cl)cc3)c(O)cc(O)c12`, the concentration in solution in data set [4] (solubility at 1000 µM) was 99 µM (≈ 46.5 µg/mL). Moreover, the IC50 is 1900 nM in the data set with Plasmodium falciparum [1], 830 nM with Plasmodium falciparum [2] and 1200 nM with Plasmodium falciparum [3].

As for `CCN(CC)CCCC(C)Nc1ccnc2cc(Cl)ccc12` (stereo unspecified) [CHLOROQUINE], in the data set with Plasmodium falciparum [8], the inhibition at 120 µM was 100%.

The compound `O=c1c(O)c(-c2ccc(O)c(O)c2)oc2c(CNCc3ccc(Cl)cc3)c(O)cc(O)c12` displayed a solubility at 1000 µM in [4] of 110 µM (≈ 50.1 µg/mL). Moreover, the IC50 with Plasmodium falciparum [1] was determined as 590 nM; in the data set on Plasmodium falciparum [2] it was 370 nM; with Plasmodium falciparum [3], 430 nM.

With `O=c1c(O)c(-c2ccc(O)c(O)c2)oc2c(CNCCc3ccc(F)cc3)c(O)cc(O)c12`, the concentration in solution in data set [4] (solubility at 1000 µM) was 136 µM (≈ 61.7 µg/mL). Further, the figures for the IC50 with Plasmodium falciparum [1], in the data set with Plasmodium falciparum [2] and in the data set with Plasmodium falciparum [3] were 290 nM, 140 nM and 150 nM, respectively.

For the compound `COc1ccc(C[C@H](N)C(=O)N[C@H]2[C@@H](O)[C@H](n3cnc4c(N(C)C)ncnc43)O[C@@H]2CO)cc1` [PUROMYCIN], the values for the IC50 in the data set on Plasmodium falciparum [5] and with Plasmodium falciparum [9] were 175 nM and 194 nM, respectively.

Consider `C[C@H]1[C@H](OC(=O)CCC(=O)O)O[C@@H]2O[C@@]3(C)CC[C@H]4[C@H](C)CC[C@@H]1[C@@]24OO3` [ARTESUNATE], for which the IC50 in the data set on Plasmodium falciparum [5] stood at 3 nM.

With `O=c1c(O)c(-c2ccc(O)c(O)c2)oc2c(CNCCc3ccccc3Cl)c(O)cc(O)c12`, the solubility at 1000 µM in data set [4] amounted to 85 µM (≈ 39.9 µg/mL). The IC50 with Plasmodium falciparum [1] is 290 nM; in the data set with Plasmodium falciparum [2], 250 nM; in the data set with Plasmodium falciparum [3] it was 260 nM.

`O=c1c(O)c(-c2ccc(O)c(O)c2)oc2cc(O)cc(O)c12` [QUERCETIN] yielded a solubility at 1000 µM in data set [4] of 44 µM (≈ 13.3 µg/mL). The results for the IC50 with Plasmodium falciparum [1], with Plasmodium falciparum [2] and in the data set with Plasmodium falciparum [3] were 2900 nM, 9000 nM and 13000 nM, respectively.

As to `O[C@@H](c1cc(C(F)(F)F)nc2c(C(F)(F)F)cccc12)[C@H]1CCCCN1` [(S,R)-MEFLOQUINE], the values for the IC50 with Plasmodium falciparum [1] and with Plasmodium falciparum [3] were 7 nM and 77 nM, respectively.

In turn, `O=c1c(O)c(-c2ccc(O)c(O)c2)oc2c(CNCc3ccco3)c(O)cc(O)c12` gave a solubility at 1000 µM in data set [4] of 40 µM (≈ 16.5 µg/mL). Besides, the IC50 in the data set with Plasmodium falciparum [1], with Plasmodium falciparum [2] and in the data set on Plasmodium falciparum [3] was greater than 2230 nM in each case.

Compound `O=c1c(O)c(-c2ccc(O)c(O)c2)oc2c(CNCCc3ccccc3)c(O)cc(O)c12` had a solubility at 1000 µM in [4] of 41 µM (≈ 17.9 µg/mL). The figures for the half-inhibitory concentration (IC50) in the data set with Plasmodium falciparum [1], with Plasmodium falciparum [2] and in the data set with Plasmodium falciparum [3] were greater than 2120 nM, 2110 nM and greater than 2120 nM, respectively.

With `CN1CCN(Cc2c(O)cc(O)c3c(=O)c(O)c(-c4ccc(O)c(O)c4)oc23)CC1`, in data set [4], the concentration in solution (solubility at 1000 µM) was 131 µM (≈ 54.3 µg/mL). Further, the figures for the half-maximal inhibitory concentration (IC50) in the data set with Plasmodium falciparum [1], with Plasmodium falciparum [2] and with Plasmodium falciparum [3] were 2400 nM, 2900 nM and 5300 nM, respectively.

In [4], `O=c1c(O)c(-c2ccc(O)c(O)c2)oc2c(CNCc3cccc(Cl)c3)c(O)cc(O)c12` came in with a solubility at 1000 µM of 107 µM (≈ 48.8 µg/mL). Besides, the IC50 with Plasmodium falciparum [1] came to 260 nM; in the data set with Plasmodium falciparum [2] it was 190 nM; with Plasmodium falciparum [3], 220 nM.

In turn, `O=c1c(O)c(-c2ccc(O)c(O)c2)oc2c(CNCCc3cccc(Cl)c3)c(O)cc(O)c12` had a solubility at 1000 µM in [4] of 199 µM (≈ 93.5 µg/mL). Further, the concentration for half-maximal inhibition (IC50) came out at 79 nM with Plasmodium falciparum [1], 69 nM in the data set on Plasmodium falciparum [2], 80 nM in the data set on Plasmodium falciparum [3] and 6790 nM with Plasmodium falciparum [5]. The inhibition at 40 µM in the data set on Plasmodium falciparum [6] came out at 100%.

As a reminder, the IC50 is the concentration that gives 50% inhibition. The solubility is the concentration that dissolves in the medium under given conditions. A lower solubility goes with a poorly soluble substance. As a reminder, the inhibition is how much of the control response was suppressed.
